Compounds with a hit are over-represented: about 1.8% of the library has one in this group of screens.
PME-1 inh = PME-1 (human) inhibition. recombinant PME-1, FP-Rh probe fluorescence polarization. inhibition, % at 5.9 µM. actives 0.53% (n = 320,000);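 active means inhibition above the campaign mean of all compounds plus 3 SD, cut at about 26% in these data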;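 further: competitive labeling of PME-1 active site by serine hydrolase directed probe; 0% = PME-1 with DMSO and 100% = wells lacking PME-1 enzyme; inhibitors block probe labeling so polarization falls and inhibition rises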
Fam108B inh = Fam108B inhibition, counter-screen for RBBP9 inhibitors | recombinant Fam108B, FP-Rh probe fluorescence polarization | inhibition, % at 9.51 µM | actives 0.33% (n = 300,000);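 active means inhibition above the screen mean inhibition plus 3 SD, computed separately per campaign, cut at about 18% in these data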;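 further: inhibitors lower polarization as less probe binds the enzyme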
HTRA1 inh = inhibitors of human serine peptidase HTRA1. Q92743. recombinant HTRA1, FP-rhodamine activity-based probe, fluorescence polarization. inhibition, % at 5.96 µM. actives 0.5% (n = 340,000). AID 504803; in the data active means inhibition above about 36%;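 further: 0% = enzyme with DMSO and 100% = wells lacking enzyme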
SIAE inh = inhibitors of human sialic acid acetylesterase SIAE; SIAE FP-Rh probe binding, fluorescence polarization; inhibition, % at 9.66 µM; actives 0.69% (n = 370,000); AID 1053197;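 active means inhibition above a cutoff: mean of compounds within the control limits plus 3 SD of those, cut at about 17% in these data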;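 further: 0% = plate median of compound wells and 100% = probe without SIAE protein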
Target sequence (Q9HAT2 whole entry, looked up): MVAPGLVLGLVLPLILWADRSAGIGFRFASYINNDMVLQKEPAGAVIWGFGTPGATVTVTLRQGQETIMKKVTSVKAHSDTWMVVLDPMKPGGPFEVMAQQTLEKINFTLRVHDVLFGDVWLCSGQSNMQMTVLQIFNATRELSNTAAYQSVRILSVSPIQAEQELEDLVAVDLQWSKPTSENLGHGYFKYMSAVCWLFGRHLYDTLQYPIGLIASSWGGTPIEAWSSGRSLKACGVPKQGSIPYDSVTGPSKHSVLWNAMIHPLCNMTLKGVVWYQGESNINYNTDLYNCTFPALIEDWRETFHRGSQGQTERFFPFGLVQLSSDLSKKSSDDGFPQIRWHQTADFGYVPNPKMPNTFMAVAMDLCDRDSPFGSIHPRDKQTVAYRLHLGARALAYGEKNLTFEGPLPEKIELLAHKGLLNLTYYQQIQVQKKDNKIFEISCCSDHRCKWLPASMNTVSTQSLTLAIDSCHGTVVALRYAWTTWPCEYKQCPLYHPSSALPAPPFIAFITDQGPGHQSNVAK
TCR CD3 inh = human TCR-CD3 binding inhibition. inhibition, % at 9.4 µM. actives 0.37% (n = 360,000). TAMRA-labeled TCR probe fluorescence, biochemical; in the data active means inhibition above about 19%;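 further: recombinant mutant TCR 2C K166C tagged with TAMRA read by polarization; 0% = receptor in buffer alone and 100% = receptor with positive control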
mABHD4 FP = ABHD4 (mouse) inhibition, primary FP screen. Q8VD66. purified mABHD4, FP-Rh probe fluorescence polarization. inhibition, % at 8.92 µM. actives 0.54% (n = 370,000);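 active means inhibition exceeding the mean over every tested compound plus 3 SD, cut at about 30% in these data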;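 further: 0% = plate median of compound wells and 100% = S159A mutant with DMSO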
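Test system: mouse ABHD4 enzyme, wild type. Reagent: FP-Rh fluorescent activity-based probe, added after compound pre-incubation. Timing: pre-incubation 45 min, probe exposure 60 min, at 25 °C. Technique: FP readout, ex 525 nm / em 598 nm. Benchmarks: high control S159A mutant with DMSO, low control median of compound wells.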
ABHD4 confirm = confirmation of mouse ABHD4 inhibitors; shares compounds with mABHD4 FP; AID 720658; purified mABHD4, FP-Rh probe fluorescence polarization; actives 55% (n = 1,800); inhibition, % at 8.92 µM;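 active means mean inhibition across replicates above the hit cutoff set in the primary screen, cut at about 30% in these data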;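 further: 0% = wild-type ABHD4 with DMSO and 100% = catalytically dead S159A mutant with DMSO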
SIAE confirm = human SIAE inhibition, confirmation; shares compounds with SIAE inh; SIAE FP-Rh activity-based probe, fluorescence polarization; inhibition, % at 9.66 µM; actives 13% (n = 2,300); AID 1117263;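 active means mean inhibition of the replicates above the hit cutoff set in the primary screen, cut at about 17% in these data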;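 further: 0% = SIAE with DMSO and probe and 100% = probe without SIAE; inhibitors lower polarization as more probe stays unbound to SIAE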
Numbers without * were called inactive; . = no result given; + = active, no number; ! = a repeat was not active.

SMILES	PME-1 inh	Fam108B inh	HTRA1 inh	SIAE inh	TCR CD3 inh	mABHD4 FP	ABHD4 confirm	SIAE confirm
Oc1ccc2c(c1)OCC1(O)Cc3cc(O)c(O)cc3C21 (configuration not stated)	.	.	31	+	.	110*	129*	+
O=C(Nc1ccc(-n2cnnn2)cc1)C1CCCCC1	0	-1	-3	2	4	-1	.	.
COc1cccc(NC(=S)Nc2ccc(O)cc2)c1	0	1	26	17*	6	34*	20	5
O=C(CN1C(=O)/C(=C2/SC(=S)N(CCS(=O)(=O)O)C2=O)c2ccccc21)Nc1cccc(Br)c1	.	.	-23	18*	12	60*	70*	5
N#C/C(=C\c1cccnc1)C(=O)Nc1ccc(O)cc1F	8	6	23	11	-19	67*	11	.
C[C@H](O)[C@@H]1C(=O)N2CCc3c([nH]c4c(-c5ccc6c(c5)OCO6)cccc34)[C@@H]2C[C@@H]1N(C)C(=O)c1ccccc1F	.	.	.	0	.	-3	.	.
Clc1ccc2c(N/N=C/c3ccccc3Br)ccnc2c1	-1	-21	0	1	-2	3	.	.
Cc1cc(C)nc(OC(C(=O)O)C(OCCc2ccccc2)(c2ccc(F)cc2)c2ccc(F)cc2)n1 (configuration not stated)	0	-5	-10	0	-4	40*	43*	.
O=C(O)Cc1c[nH]c2cccc(O)c12	-29	11	9	23*	13	53*	23	12
C[C@@H]1CN([C@H](C)CO)C(=O)c2cc(NC(=O)Nc3ccccc3)ccc2O[C@@H](C)CCCCO[C@H]1CN(C)S(=O)(=O)c1ccc(F)cc1	.	.	.	-1	.	-26	.	.
O=c1nc2s/c(=C\c3ccc(-c4ccccc4[N+](=O)[O-])o3)c(=O)n2nc1-c1ccccc1	.	.	27	22*	1	40*	34*	6
C=CCn1c(SCC(=O)C(C)(C)C)nnc1-c1ccc(Cl)cc1	.	.	.	0	.	2	.	.
Clc1ccc2c(N/N=C/c3cccc(Br)c3)ccnc2c1	7	3	-12	27*	4	32*	31*	35*
N#C/C(=C\c1ccc(N2CCOCC2)c([N+](=O)[O-])c1)c1nc2ccccc2[nH]1	15	11	1	4	-8	7	.	.
COc1ccc(OC)c(N/C(C)=C/C(=O)c2ccncc2)c1	-6	2	13	21*	5	49*	1	3
Cc1cc[n+](-c2[nH]c(=O)sc2/C=N/NC([S-])=Nc2ccccc2)cc1C	10	7	22	19*	12	31*	28	3
CC1=CC(=O)C=CC1=Nc1ccc(N(C)C)cc1	.	.	.	17*	-5	64*	57*	12
COc1cc(/C=C2/C(=O)NN(c3cccc(Cl)c3)C2=O)cc(OC)c1O	6	3	6	9	2	36*	16	.
CCOC1=CC2=C(C(=O)C(Cl)=CC2=O)[C@@H]2CN(S(=O)(=O)c3ccc(C)cc3)[C@@H](c3ccccc3)[C@H]12	.	.	.	23*	15	89*	101*	18*
COC(=O)c1ccc(CC(=O)c2c(C)cc(O)cc2O)o1	1	1	6	24*	10	38*	11	5
COC(=O)[C@]12C[C@H](CC(=O)NCc3ccccc3)C(=O)N(Cc3cccc4ccccc34)C1=C[C@H](COCc1ccccc1)O[C@@H]2C	.	.	.	-2	.	-19	.	.
CCCC(=O)OCCNc1cc(SCc2ccco2)c2nonc2c1[N+](=O)[O-]	4	6	32	12	10	20	.	.
COCCNC(=O)CC(c1ccccc1)c1ccccc1	-4	1	-1	-6	8	1	.	.
COc1ccc([N+](=O)[O-])cc1/C=N/Nc1nc(N2CCCCC2)nc(N2CCCCC2)n1	-2	-5	-3	-3	10	3	.	.
COC(=O)[C@@]12C[C@@H](CC(=O)NCCCN3CCCC3=O)C(=O)N(Cc3ccco3)C1=CCC(C)(C)C2	.	.	.	7	0	13	.	.
O=S(=O)(CC1NCc2ccccc21)NCCc1ccccc1 (configuration not stated)	.	.	.	-3	.	-1	.	.
